The text below walks through data of ChEMBL document CHEMBL1142004, “Dipeptidyl aspartyl fluoromethylketones as potent caspase inhibitors: peptidomimetic replacement of the P2 alpha-amino acid by a alpha-hydroxy acid” (Bioorg Med Chem Lett, 2005).

pIC50: −log10 of the molar value. Where only a bound is given, the exact number is not on record here.

Assay [1] deals with HeLa. The experiment in a line: Concentration tested for 50% of TNF- alpha induce HeLa cell protection was determined. Format: functional, cell-based. Particulars: Homo sapiens. In a few lines:
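HeLa cells were treated with TNF-α to induce apoptosis, with inhibitor present. Viability was quantified by calcein AM uptake. The value is the inhibitor concentration giving 50% cell protection.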

In assay [2] the target is T1, Calpain-1 catalytic subunit (Homo sapiens, UniProt P07384).
T1 sequence (P07384 whole entry): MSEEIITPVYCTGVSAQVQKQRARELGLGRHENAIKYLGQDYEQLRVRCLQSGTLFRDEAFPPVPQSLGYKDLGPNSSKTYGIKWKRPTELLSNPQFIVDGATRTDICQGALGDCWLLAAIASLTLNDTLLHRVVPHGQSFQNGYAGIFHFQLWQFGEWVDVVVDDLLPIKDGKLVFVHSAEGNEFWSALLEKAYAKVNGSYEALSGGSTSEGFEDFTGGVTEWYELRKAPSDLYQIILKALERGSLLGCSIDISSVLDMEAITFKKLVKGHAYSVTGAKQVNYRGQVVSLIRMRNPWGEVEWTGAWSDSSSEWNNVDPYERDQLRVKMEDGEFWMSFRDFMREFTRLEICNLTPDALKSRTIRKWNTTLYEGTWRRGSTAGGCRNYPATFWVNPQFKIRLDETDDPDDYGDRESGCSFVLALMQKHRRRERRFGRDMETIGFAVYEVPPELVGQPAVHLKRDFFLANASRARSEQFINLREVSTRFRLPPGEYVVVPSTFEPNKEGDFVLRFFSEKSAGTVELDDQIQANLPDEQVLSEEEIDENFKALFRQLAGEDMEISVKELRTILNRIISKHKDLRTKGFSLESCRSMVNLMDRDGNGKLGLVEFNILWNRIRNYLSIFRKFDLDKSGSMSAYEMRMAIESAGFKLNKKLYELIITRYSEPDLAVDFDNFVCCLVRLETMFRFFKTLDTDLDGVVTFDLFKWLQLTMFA
The experiment in a line: Inhibitory concentration against Calpain 1. The method in brief:
(§1)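 Isolated-enzyme inhibition assays (calpain-1, cathepsin B, factor Xa) tested inhibitor at concentrations up to 100,000 nM. The read-out was IC50.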

Assay [3] deals with T2, Caspase-6 (Homo sapiens, UniProt P55212).
T2 sequence (P55212 whole entry): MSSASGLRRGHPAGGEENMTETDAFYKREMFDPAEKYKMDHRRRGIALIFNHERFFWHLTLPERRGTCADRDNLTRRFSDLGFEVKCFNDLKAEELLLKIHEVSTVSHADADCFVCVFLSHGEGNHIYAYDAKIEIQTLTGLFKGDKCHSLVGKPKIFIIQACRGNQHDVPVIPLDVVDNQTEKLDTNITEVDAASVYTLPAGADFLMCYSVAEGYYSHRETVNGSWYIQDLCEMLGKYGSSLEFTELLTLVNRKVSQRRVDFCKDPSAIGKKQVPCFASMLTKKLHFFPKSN
The experiment in a line: Inhibitory concentration against Caspase-6.

Assay [4] addresses T3, Caspase-7 (Homo sapiens, UniProt P55210).
T3 sequence (P55210 whole entry): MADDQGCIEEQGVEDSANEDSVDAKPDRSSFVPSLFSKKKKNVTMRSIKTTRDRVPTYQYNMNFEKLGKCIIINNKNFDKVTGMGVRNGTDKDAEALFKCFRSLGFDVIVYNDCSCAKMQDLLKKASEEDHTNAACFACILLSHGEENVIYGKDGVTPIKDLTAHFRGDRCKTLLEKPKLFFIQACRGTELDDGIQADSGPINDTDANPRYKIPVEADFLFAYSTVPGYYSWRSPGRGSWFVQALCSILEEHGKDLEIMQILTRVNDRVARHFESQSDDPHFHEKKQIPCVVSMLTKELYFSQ
Nature of the assay: Inhibitory concentration against Caspase-7.

The target of assay [5] is Caspase-8 (Homo sapiens, UniProt Q14790). Nature of the assay: Inhibitory concentration against Caspase-8.
The target in assay [6] is T4, Caspase-9 (Homo sapiens, UniProt P55211).
T4 sequence (P55211 whole entry): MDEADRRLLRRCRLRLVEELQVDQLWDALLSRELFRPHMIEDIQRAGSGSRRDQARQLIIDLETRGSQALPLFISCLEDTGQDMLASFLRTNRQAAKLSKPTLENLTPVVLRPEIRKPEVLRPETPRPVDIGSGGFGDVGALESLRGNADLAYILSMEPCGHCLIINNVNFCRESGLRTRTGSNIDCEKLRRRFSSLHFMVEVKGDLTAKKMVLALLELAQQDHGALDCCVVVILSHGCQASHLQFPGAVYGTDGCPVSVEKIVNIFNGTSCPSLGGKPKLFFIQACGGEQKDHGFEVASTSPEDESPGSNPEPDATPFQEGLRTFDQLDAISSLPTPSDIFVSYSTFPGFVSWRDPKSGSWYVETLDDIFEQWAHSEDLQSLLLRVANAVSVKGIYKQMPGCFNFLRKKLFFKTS
The experiment in a line: Inhibitory concentration against Caspase-9.

Assay [7] in a line: Inhibitory concentration against Cathepsin B. The method in brief: as §1
The target in assay [8] is T5, Caspase-3 (Homo sapiens, UniProt P42574).
T5 sequence (P42574 whole entry): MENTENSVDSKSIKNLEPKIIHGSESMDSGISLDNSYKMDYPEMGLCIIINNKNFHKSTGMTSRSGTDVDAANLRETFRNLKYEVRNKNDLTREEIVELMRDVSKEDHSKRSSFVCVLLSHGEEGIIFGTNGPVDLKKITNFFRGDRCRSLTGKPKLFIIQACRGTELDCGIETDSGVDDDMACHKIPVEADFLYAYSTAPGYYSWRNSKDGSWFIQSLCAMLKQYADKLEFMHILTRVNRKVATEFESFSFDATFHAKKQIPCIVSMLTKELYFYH
The experiment in a line: Inhibitory concentration against human caspase-3.

Assay [9] is described as follows: Inhibitory concentration against Coagulation factor X. The method in brief:
as §1

Assay [10] has as its system Mus musculus. The experiment in a line: Survival of mice with 0 mg/kg of compound treatment after induction of apoptosis by anti-Fas antibody at 1 hr (n=6). It is filed as functional. In a few lines:
(§2)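 Mice received an IV injection of anti-Fas monoclonal antibody; untreated controls received 8 µg. Five minutes later they received an IV dose of inhibitor in an aqueous vehicle containing 50 mM Tris–HCl, or vehicle alone. Six mice per group. Survivors were counted at 1, 3, 6 and 24 h and at 3 days, when the experiment ended, and reported as a percentage of each group.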

Assay [11] has as its system Mus musculus. The experiment in a line: Survival of mice with 0 mg/kg of compound treatment after induction of apoptosis by anti-Fas antibody at 3 hr (n=6). It is filed as functional. In a few lines:
as §2

Assay [12] relates to Mus musculus. Nature of the assay: Survival of mice with 0 mg/kg of compound treatment after induction of apoptosis by anti-Fas antibody at 6 hr (n=6). It is filed as functional. The method in brief: as §2
Assay [13] in a line: Inhibitory concentration against Caspase-1.
Assay [14] relates to Mus musculus. The experiment in a line: Survival of mice with 1 mg/kg of compound treatment after induction of apoptosis by anti-Fas antibody at 3 hr (n=6). It is filed as functional. In a few lines:
as §2

The subject of assay [15] is Mus musculus. The experiment in a line: Survival of mice with 1 mg/kg of compound treatment after induction of apoptosis by anti-Fas antibody at 6 hr (n=6). It is filed as functional. The method in brief: as §2
The test system of assay [16] is Mus musculus. The experiment in a line: Survival of mice with 0 mg/kg of compound treatment after induction of apoptosis by anti-Fas antibody at 24 hr (n=6). Format: functional. In a few lines: as §2
Assay [17] concerns Mus musculus. Nature of the assay: Survival of mice with 0 mg/kg of compound treatment after induction of apoptosis by anti-Fas antibody at 3 days(n=6). Format: functional. The method in brief:
as §2

Assay [18] deals with Mus musculus. Nature of the assay: Survival of mice with 1 mg/kg of compound treatment after induction of apoptosis by anti-Fas antibody at 24 hr (n=6). Format: functional. In a few lines: as §2
The subject of assay [19] is Mus musculus. Nature of the assay: Survival of mice with 1 mg/kg of compound treatment after induction of apoptosis by anti-Fas antibody at 3 days(n=6). Particulars: 72 h. It is filed as functional. In a few lines:
as §2

Assay [20] has as its system Mus musculus. The experiment in a line: Survival of mice with 10 mg/kg of compound treatment after induction of apoptosis by anti-Fas antibody at 1 hr (n=6). Format: functional. In a few lines:
as §2

The subject of assay [21] is Mus musculus. The experiment in a line: Survival of mice with 10 mg/kg of compound treatment after induction of apoptosis by anti-Fas antibody at 3 hr (n=6). Format: functional. In a few lines:
as §2

Assay [22] concerns Mus musculus. The experiment in a line: Survival of mice with 10 mg/kg of compound treatment after induction of apoptosis by anti-Fas antibody at 6 hr (n=6). Format: functional. In a few lines: as §2
For assay [23], the system named is Mus musculus. The experiment in a line: Survival of mice with 10 mg/kg of compound treatment after induction of apoptosis by anti-Fas antibody at 24 hr (n=6). It is filed as functional. In a few lines: as §2
Assay [24] has as its system Mus musculus. The experiment in a line: Survival of mice with 10 mg/kg of compound treatment after induction of apoptosis by anti-Fas antibody at 3 days(n=6). It is filed as functional. Particulars: 72 h. The method in brief: as §2
Assay [25] concerns Mus musculus. The experiment in a line: Survival of mice with 0.25 mg/kg of compound treatment after induction of apoptosis by anti-Fas antibody at 1 hr (n=6). It is filed as functional. The method in brief:
as §2

Assay [26] has as its system Mus musculus. The experiment in a line: Survival of mice with 0.25 mg/kg of compound treatment after induction of apoptosis by anti-Fas antibody at 3 hr (n=6). Format: functional. The method in brief:
as §2

Assay [27] concerns Mus musculus. Nature of the assay: Survival of mice with 0.25 mg/kg of compound treatment after induction of apoptosis by anti-Fas antibody at 6 hr (n=6). Format: functional. In a few lines:
as §2

The test system of assay [28] is Mus musculus. Nature of the assay: Survival of mice with 0.25 mg/kg of compound treatment after induction of apoptosis by anti-Fas antibody at 24 hr (n=6). It is filed as functional. The method in brief: as §2
For assay [29], the system named is Mus musculus. The experiment in a line: Survival of mice with 0.25 mg/kg of compound treatment after induction of apoptosis by anti-Fas antibody at 3 days(n=6). Format: functional. To be noted: 72 h. In a few lines:
as §2

Chain of Caspase-8 (Q14790 217-374 limits assumed): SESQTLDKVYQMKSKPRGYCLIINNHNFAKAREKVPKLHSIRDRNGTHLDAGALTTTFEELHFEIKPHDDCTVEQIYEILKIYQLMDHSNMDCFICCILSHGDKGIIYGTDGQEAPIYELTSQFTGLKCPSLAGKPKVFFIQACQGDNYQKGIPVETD
Chain of Caspase-8 (Q14790 385-479 limits assumed): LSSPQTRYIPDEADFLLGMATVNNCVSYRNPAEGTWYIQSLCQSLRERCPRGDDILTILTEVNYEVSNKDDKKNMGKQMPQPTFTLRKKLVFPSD

A word on the pIC50: it is −log10 of the IC50, conventionally taken in molar units. Regarding `CC(C)[C@H](OC(=O)Nc1ccccc1)C(=O)NC(CC(=O)O)C(=O)CF` (some centres undefined), the Concentration in assay [1] was 200 nM. Further, the pIC50 was under 4.00 in assay [2]; 7.30 in assay [3]; 7.96 in [4]; 7.77 in assay [5]; 7.52 in assay [6]; under 4.00 in assay [7]. The pIC50 in assay [8] is 7.77; in assay [9], under 4.00; in [13], 7.92. In addition, the Survival in assay [10], in assay [11], in [12], in [16] and in assay [17] was 0% throughout. Also, the survival at 1 mg/kg in [14] amounted to 100%; in assay [15] it was 100%; in [18], 50%; in [19], 0%. Also, the survival at 10 mg/kg in assay [20] came out at 100%; in [21], 100%; in assay [22] it was 100%; in assay [23], 83%; in assay [24], 83%. Moreover, the survival at 0.25 mg/kg is 100% in assay [25]; 100% in [26]; 0% in assay [27]; 0% in assay [28]; 0% in assay [29].
In [1], `CC(C)[C@H](NC(=O)Oc1ccccc1)C(=O)NC(CC(=O)O)C(=O)CF` (some centres undefined) displayed a Concentration of 250 nM.
Take `CC(C)[C@H](OC(=O)Nc1ccccc1)C(=O)NC(CC(=O)O)C(=O)COC(=O)c1c(Cl)cccc1Cl` (some centres undefined): in [1], the Concentration worked out at 1000 nM.
Same read-out and setting: in the case of `CC(C)[C@H](OC(=O)Nc1ccc(Cl)cc1Cl)C(=O)NC(CC(=O)O)C(=O)CF` (some centres undefined) it was 100 nM; in that of `CC(C)[C@H](OC(=O)Nc1ccccc1)C(=O)NC(CC(=O)O)C(=O)COc1cc(C(F)(F)F)nn1-c1ccccc1` (some centres undefined), 1100 nM.
The same measure, in the same setting: in the case of `C[C@H](OC(=O)Nc1ccccc1)C(=O)NC(CC(=O)O)C(=O)CF` (some centres undefined) it was 1400 nM.
